In ChEMBL document CHEMBL3600382, “A-ring substituted 17β-arylsulfonamides of 17β-aminoestra-1,3,5(10)-trien-3-ol as highly potent reversible inhibitors of steroid sulfatase” (Bioorg Med Chem, 2015):

System: not listed separately
Test: Cytotoxicity against human EKVX cells
Type: functional
Conditions: not given

SMILES	GI50 [nM]
C[C@]12CC[C@@H]3c4ccc(O)c([N+](=O)[O-])c4CC[C@H]3[C@@H]1CC[C@@H]2NS(=O)(=O)c1cccc(Br)c1	1000

System: not listed separately
Test: Cytotoxicity against human NCI-ADR-RES cells
Type: functional
Conditions: not given

SMILES	GI50 [nM]
C[C@]12CC[C@@H]3c4ccc(O)c([N+](=O)[O-])c4CC[C@H]3[C@@H]1CC[C@@H]2NS(=O)(=O)c1cccc(Br)c1	1000

System: 786-0
Test: Cytotoxicity against human 786-0 cells
Type: functional
Conditions: not given

SMILES	GI50 [nM]
C[C@]12CC[C@@H]3c4ccc(O)c([N+](=O)[O-])c4CC[C@H]3[C@@H]1CC[C@@H]2NS(=O)(=O)c1cccc(Br)c1	1000

System: SF-295
Test: Cytotoxicity against human SF295 cells
Type: functional
Conditions: not given

SMILES	GI50 [nM]
C[C@]12CC[C@@H]3c4ccc(O)c([N+](=O)[O-])c4CC[C@H]3[C@@H]1CC[C@@H]2NS(=O)(=O)c1cccc(Br)c1	1000

System: MDA-MB-435
Test: Cytotoxicity against human MDA-MB-435 cells
Type: functional
Conditions: not given

SMILES	GI50 [nM]
C[C@]12CC[C@@H]3c4ccc(O)c([N+](=O)[O-])c4CC[C@H]3[C@@H]1CC[C@@H]2NS(=O)(=O)c1cccc(Br)c1	1000

System: NCI-H226
Test: Cytotoxicity against human NCI-H226 cells
Type: functional
Conditions: not given

SMILES	GI50 [nM]
C[C@]12CC[C@@H]3c4ccc(O)c([N+](=O)[O-])c4CC[C@H]3[C@@H]1CC[C@@H]2NS(=O)(=O)c1cccc(Br)c1	1000

System: A498
Test: Cytotoxicity against human A498 cells
Type: functional
Conditions: not given

SMILES	GI50 [nM]
C[C@]12CC[C@@H]3c4ccc(O)c([N+](=O)[O-])c4CC[C@H]3[C@@H]1CC[C@@H]2NS(=O)(=O)c1cccc(Br)c1	1000

System: IGROV-1
Test: Cytotoxicity against human IGROV1 cells
Type: functional
Conditions: not given

SMILES	GI50 [nM]
C[C@]12CC[C@@H]3c4ccc(O)c([N+](=O)[O-])c4CC[C@H]3[C@@H]1CC[C@@H]2NS(=O)(=O)c1cccc(Br)c1	1000

System: OVCAR-8
Test: Cytotoxicity against human OVCAR8 cells
Type: functional
Conditions: not given

SMILES	GI50 [nM]
C[C@]12CC[C@@H]3c4ccc(O)c([N+](=O)[O-])c4CC[C@H]3[C@@H]1CC[C@@H]2NS(=O)(=O)c1cccc(Br)c1	1000

Molecular target: T1, Steryl-sulfatase (Homo sapiens, UniProt P08842)
T1 sequence (P08842 whole entry): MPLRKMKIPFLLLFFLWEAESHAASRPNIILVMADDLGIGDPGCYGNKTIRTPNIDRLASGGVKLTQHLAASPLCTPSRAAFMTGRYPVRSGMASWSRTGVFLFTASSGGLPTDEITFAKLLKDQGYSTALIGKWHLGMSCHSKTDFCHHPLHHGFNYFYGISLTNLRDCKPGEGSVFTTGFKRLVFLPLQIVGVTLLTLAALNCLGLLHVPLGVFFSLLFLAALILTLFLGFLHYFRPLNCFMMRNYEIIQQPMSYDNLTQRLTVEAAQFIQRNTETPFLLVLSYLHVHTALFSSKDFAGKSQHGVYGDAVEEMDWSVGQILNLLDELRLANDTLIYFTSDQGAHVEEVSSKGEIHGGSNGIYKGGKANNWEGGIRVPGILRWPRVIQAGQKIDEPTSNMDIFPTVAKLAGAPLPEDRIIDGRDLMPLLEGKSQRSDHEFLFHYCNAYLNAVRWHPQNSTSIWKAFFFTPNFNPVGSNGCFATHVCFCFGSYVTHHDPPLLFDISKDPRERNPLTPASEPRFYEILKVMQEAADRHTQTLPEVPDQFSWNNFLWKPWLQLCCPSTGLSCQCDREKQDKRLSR
Test: Inhibition of STS (unknown origin) using 4-MUS as substrate measured over 10 mins by fluorescence assay
Conditions: not given
Summary of the method: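 Purified STS (10 nM final) in 0.1 M Tris-HCl pH 7.0 containing Triton X-100, 4-MUS 200 µM final, and inhibitor at eleven concentrations (5 nM–5 µM). Ex 360/em 460 fluorescence read over 10 min at 24 °C, in quadruplicate, with no-enzyme controls. Vi/V0 from initial rates fit to a slope-factor equation. For tight binders, Ki app is the y-intercept of IC50 vs [E] (10–80 nM).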

SMILES	IC50 [nM]
C[C@]12CC[C@@H]3c4ccc(O)c([N+](=O)[O-])c4CC[C@H]3[C@@H]1CC[C@@H]2NS(=O)(=O)c1cccc(Br)c1	12

System: OVCAR-3
Test: Cytotoxicity against human OVCAR3 cells
Type: functional
Conditions: not given

SMILES	GI50 [nM]
C[C@]12CC[C@@H]3c4ccc(O)c([N+](=O)[O-])c4CC[C@H]3[C@@H]1CC[C@@H]2NS(=O)(=O)c1cccc(Br)c1	1000

System: not listed separately
Test: Cytotoxicity against human Hs578T cells
Type: functional
Conditions: Hs-578T

SMILES	GI50 [nM]
C[C@]12CC[C@@H]3c4ccc(O)c([N+](=O)[O-])c4CC[C@H]3[C@@H]1CC[C@@H]2NS(=O)(=O)c1cccc(Br)c1	2100

System: LOX IMVI
Test: Cytotoxicity against human LOXIMVI cells
Type: functional
Conditions: not given

SMILES	GI50 [nM]
C[C@]12CC[C@@H]3c4ccc(O)c([N+](=O)[O-])c4CC[C@H]3[C@@H]1CC[C@@H]2NS(=O)(=O)c1cccc(Br)c1	1000

System: HOP-92
Test: Cytotoxicity against human HOP92 cells
Type: functional
Conditions: not given

SMILES	GI50 [nM]
C[C@]12CC[C@@H]3c4ccc(O)c([N+](=O)[O-])c4CC[C@H]3[C@@H]1CC[C@@H]2NS(=O)(=O)c1cccc(Br)c1	1000

System: SF-539
Test: Cytotoxicity against human SF539 cells
Type: functional
Conditions: not given

SMILES	GI50 [nM]
C[C@]12CC[C@@H]3c4ccc(O)c([N+](=O)[O-])c4CC[C@H]3[C@@H]1CC[C@@H]2NS(=O)(=O)c1cccc(Br)c1	1000

System: TK-10
Test: Cytotoxicity against human TK10 cells
Type: functional
Conditions: not given

SMILES	GI50 [nM]
C[C@]12CC[C@@H]3c4ccc(O)c([N+](=O)[O-])c4CC[C@H]3[C@@H]1CC[C@@H]2NS(=O)(=O)c1cccc(Br)c1	1000

System: MCF7
Test: Cytotoxicity against human MCF7 cells
Type: functional
Conditions: not given

SMILES	GI50 [nM]
C[C@]12CC[C@@H]3c4ccc(O)c([N+](=O)[O-])c4CC[C@H]3[C@@H]1CC[C@@H]2NS(=O)(=O)c1cccc(Br)c1	1900

System: HL-60(TB)
Test: Cytotoxicity against human HL-60(TB) cells
Type: functional
Conditions: not given

SMILES	GI50 [nM]
C[C@]12CC[C@@H]3c4ccc(O)c([N+](=O)[O-])c4CC[C@H]3[C@@H]1CC[C@@H]2NS(=O)(=O)c1cccc(Br)c1	1000

System: MDA-MB-231
Test: Cytotoxicity against human MDA-MB-231 cells
Type: functional
Conditions: not given

SMILES	GI50 [nM]
C[C@]12CC[C@@H]3c4ccc(O)c([N+](=O)[O-])c4CC[C@H]3[C@@H]1CC[C@@H]2NS(=O)(=O)c1cccc(Br)c1	1500

System: CAKI-1
Test: Cytotoxicity against human Caki1 cells
Type: functional
Conditions: not given

SMILES	GI50 [nM]
C[C@]12CC[C@@H]3c4ccc(O)c([N+](=O)[O-])c4CC[C@H]3[C@@H]1CC[C@@H]2NS(=O)(=O)c1cccc(Br)c1	1000

System: RXF 393
Test: Cytotoxicity against human RXF393 cells
Type: functional
Conditions: not given

SMILES	GI50 [nM]
C[C@]12CC[C@@H]3c4ccc(O)c([N+](=O)[O-])c4CC[C@H]3[C@@H]1CC[C@@H]2NS(=O)(=O)c1cccc(Br)c1	1000

System: ACHN
Test: Cytotoxicity against human ACHN cells
Type: functional
Conditions: not given

SMILES	GI50 [nM]
C[C@]12CC[C@@H]3c4ccc(O)c([N+](=O)[O-])c4CC[C@H]3[C@@H]1CC[C@@H]2NS(=O)(=O)c1cccc(Br)c1	1000

System: SK-OV-3
Test: Cytotoxicity against human SKOV3 cells
Type: functional
Conditions: not given

SMILES	GI50 [nM]
C[C@]12CC[C@@H]3c4ccc(O)c([N+](=O)[O-])c4CC[C@H]3[C@@H]1CC[C@@H]2NS(=O)(=O)c1cccc(Br)c1	1000

System: UACC-62
Test: Cytotoxicity against human UACC62 cells
Type: functional
Conditions: not given

SMILES	GI50 [nM]
C[C@]12CC[C@@H]3c4ccc(O)c([N+](=O)[O-])c4CC[C@H]3[C@@H]1CC[C@@H]2NS(=O)(=O)c1cccc(Br)c1	1000

System: HT-29
Test: Cytotoxicity against human HT-29 cells
Type: functional
Conditions: not given

SMILES	GI50 [nM]
C[C@]12CC[C@@H]3c4ccc(O)c([N+](=O)[O-])c4CC[C@H]3[C@@H]1CC[C@@H]2NS(=O)(=O)c1cccc(Br)c1	1000
